ChEMBL document CHEMBL4017520, “Discovery, Structure-Activity Relationship, and Antiparkinsonian Effect of a Potent and Brain-Penetrant Chemical Series of Positive Allosteric Modulators of Metabotropic Glutamate Receptor 4” (J Med Chem, 2017)
Values belong to the compound of their own block, whether it stands above or below them. Active and inactive are the calls of the source. No cut-off for these calls is given here.

Assays:
[1] = molecular target: D(1A) dopamine receptor (Homo sapiens) (UniProt P21728); test: Antagonist activity at D1 receptor (unknown origin) at 10 uM
[2] = molecular target: D(1A) dopamine receptor (Homo sapiens) (UniProt P21728); test: Positive allosteric modulation of D1 receptor (unknown origin) at 10 uM
[3] = molecular target: D(2) dopamine receptor (Homo sapiens) (UniProt P14416); test: Positive allosteric modulation of D2L receptor (unknown origin) at 10 uM
[4] = molecular target: T1, Metabotropic glutamate receptor 4 (Homo sapiens, UniProt Q14833); test: Positive allosteric modulation of recombinant human mGlu4 receptor expressed in HEK293 cells co-expressing chimeric Gi/Gq protein assessed as fold shift in glutamate-induced calcium flux at 3 uM preincubated for 10 mins followed by glutamate addition measured for 3 mins by Fluo4-AM dye based fluorescence assay; format: functional, cell-based
Method in brief: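 HEK-293 cells transiently co-transfected by electroporation with human mGluR4 and chimeric Gi/Gq (GqTOP) were cultured 24 h, FCS-starved 3 h, then loaded 1 h 30 min with 1 μM Fluo4-AM in HBSS/20 mM HEPES buffer containing probenecid and 0.1% BSA. Compound was added for 10 min, then glutamate (10 or 20 concentrations over 4.5 logs), read 3 min (ex 485/em 525 nm). The fold change in glutamate potency with vs without compound gives the shift.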

Rattus norvegicus [5] = test: Protection against 6-OHDA induced parkinsonian motor deficit in Sprague-Dawley rat assessed as increase in slow activity at 30 mg/kg, ip after 30 to 120 mins post administration; format: functional, organism-based
Method in brief: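 Adult male Sprague−Dawley rats with bilateral 6-OHDA striatal lesions given compound 30 mg/kg ip or vehicle at T0; spontaneous locomotor activity (active time, slow activity, rearing) counted in 5-min bins versus pre-surgery vehicle; n = 10.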

[6] = molecular target: Adenosine receptor A2a (Homo sapiens) (UniProt P29274); test: Positive allosteric modulation of A2A receptor (unknown origin) at 10 uM
[7] = molecular target: Glycogen synthase kinase-3 beta (Homo sapiens) (UniProt P49841); test: Inhibition of GSK3beta (unknown origin) at 10 uM
[8] = molecular target: D(1A) dopamine receptor (Homo sapiens) (UniProt P21728); test: Agonist activity at D1 receptor (unknown origin) at 10 uM
[9] = molecular target: Amine oxidase [flavin-containing] A (Homo sapiens, UniProt P21397); test: Activity at MAO-A (unknown origin) up to 10 uM; format: ADME
[10] = Plasma concentration in Sprague-Dawley rat at 30 mg/kg, ip after 30 mins; format: ADME, organism-based
Method in brief: (§1)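 Rats dosed 30 mg/kg ip; plasma sampled over time, brain measured at 30 and 60 min; brain/plasma ratio averaged over 30 and 60 min.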

[11] = AUC (0 to infinity) in Sprague-Dawley rat at 1 mg/kg, iv administered as single dose by LC-MS/MS analysis; format: ADME, organism-based; parameters: dose 1 mg/kg, route intravenous, time infinity; conditions: in vivo
[12] = Ratio of drug uptake in Sprague-Dawley rat brain at 10 mg/kg, ip to EC50 for rat mGlu4 receptor expressed in HEK293 cells
Method in brief: (§2)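 Rats received a single ip or oral dose. Brain concentration was measured 30 min postdose, mean of 3 rats, and divided by the EC50 measured in cell lines overexpressing rat mGluR4.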

[13] = Ratio of drug uptake in Sprague-Dawley rat brain at 30 mg/kg, ip to EC50 for rat mGlu4 receptor expressed in HEK293 cells; method in brief: as §2
[14] = Plasma concentration in Sprague-Dawley rat at 30 mg/kg, ip after 240 mins; format: ADME, organism-based; method in brief: as §1
[15] = Plasma clearance in Sprague-Dawley rat at 1 mg/kg, iv administered as single dose by LC-MS/MS analysis; format: ADME, organism-based
Method in brief: (§3)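 Single iv dose, 1 mg/kg in rat or 2 mg/kg in mouse; plasma PK parameters derived; brain/plasma ratio taken at 1 h postdose (rat) or 30 min postdose (mouse). Mean of 3 rats; 2 mice for mouse Cmax and brain/plasma.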

[16] = Ratio of drug level in C57BL/6 mouse brain to plasma at 2 mg/kg, iv administered as single dose measured after 30 mins by LC-MS/MS analysis; format: ADME, organism-based; conditions: read-out: BPR; method in brief: as §3
[17] = Activity at COMT (unknown origin) up to 10 uM; format: ADME; conditions: human
[18] = AUC (0 to infinity) in Sprague-Dawley rat plasma at 10 mg/kg, po administered as single dose by LC-MS/MS analysis; format: ADME, organism-based; parameters: dose 10 mg/kg, time infinity, route oral
Method in brief: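 Rats given a single oral dose of 10 mg/kg. The first plasma sample was taken at 15 min, and sampling continued to 24 h postdose. Brain was sampled at 30 min. Values are the mean (±SEM) of 3 rats.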

[19] = Cmax in Sprague-Dawley rat at 1 mg/kg, iv administered as single dose by LC-MS/MS analysis; format: ADME, organism-based; parameters: dose 1 mg/kg, route intravenous; conditions: in vivo
[20] = Ratio of drug level in Sprague-Dawley rat brain to plasma at 10 mg/kg, ip after 30 mins post dose administered as single dose by LC-MS/MS analysis; format: ADME, organism-based; conditions: read-out: BPR
Method in brief: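 Single dose ip (10 or 30 mg/kg, rat) or oral (10 mg/kg, rat or mouse); plasma Cmax, Tmax, half-life, AUC0−inf derived; brain concentration and brain/plasma ratio at 30 min postdose. Mean of 3 rats or 2 mice.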

[21] = Drug uptake in Sprague-Dawley rat brain at 10 mg/kg, po after 60 mins post dose administered as single dose by LC-MS/MS analysis; format: ADME, organism-based; conditions: read-out: Drug uptake
Method in brief: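 Rats given a single oral dose of 10 mg/kg. Brain concentrations were measured at 30, 60 and 90 min postdose, and brain AUC0–inf was determined. Values are the mean of three rats. Lower limit of quantification was 1 ng/mL.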

[22] = molecular target: T1, Metabotropic glutamate receptor 4; test: Positive allosteric modulation of recombinant human mGlu4 receptor expressed in HEK293 cells co-expressing Gi/Gq assessed as increase in glutamate-induced calcium flux preincubated for 10 mins followed by glutamate addition measured for 3 mins by Fluo4-AM dye based fluorescence assay; format: functional, cell-based; conditions: read-out: EC50
[23] = molecular target: Metabotropic glutamate receptor 4 (Rattus norvegicus, UniProt P31423); test: Positive allosteric modulation of rat mGlu4 receptor expressed in HEK293 cells co-expressing Gi/Gq assessed as increase in glutamate-induced calcium flux preincubated for 10 mins followed by glutamate addition measured for 3 mins by Fluo4-AM dye based fluorescence assay; format: functional, cell-based
[24] = Ratio of fraction unbound in Sprague-Dawley rat brain at 30 mg/kg, ip after 30 mins to EC50 for rat mGlu4 receptor expressed in HEK293 cells
[25] = Tmax in C57BL/6 mouse plasma at 10 mg/kg, po administered as single dose by LC-MS/MS analysis; format: ADME, organism-based
Method in brief: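 Single-dose plasma PK after ip (10 or 30 mg/kg) or oral (10 mg/kg) dosing in rats, and oral 10 mg/kg dosing in mice. […] Values are mean ±SEM of 3 rats or 2 mice.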

[26] = Ratio of drug level in Sprague-Dawley rat brain to plasma at 1 mg/kg, iv after 1 hr post dose administered as single dose by LC-MS/MS analysis; format: ADME, organism-based; conditions: read-out: BPR; method in brief: as §3
[27] = AUC (0 to infinity) in Sprague-Dawley rat plasma at 30 mg/kg, ip administered as single dose by LC-MS/MS analysis; format: ADME, organism-based; parameters: dose 30 mg/kg, time infinity, route intraperitoneal
Method in brief: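 Rats dosed ip at 10 or 30 mg/kg. Plasma Cmax, Tmax, half-life and AUC0–inf were determined. Brain concentration was measured 30 min postdose, and brain/plasma ratio was taken at 30 min. Values are the mean (±SEM) of 3 rats.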

Rattus norvegicus [28] = test: Toxicity in 6-OHDA induced parkinsonian motor deficit Sprague-Dawley rat model assessed as induction of overacting rearing behavior up to 30 mg/kg, ip; format: organism-based; conditions: in vivo

Chain of D(1A) dopamine receptor (Homo sapiens) (P21728 whole entry): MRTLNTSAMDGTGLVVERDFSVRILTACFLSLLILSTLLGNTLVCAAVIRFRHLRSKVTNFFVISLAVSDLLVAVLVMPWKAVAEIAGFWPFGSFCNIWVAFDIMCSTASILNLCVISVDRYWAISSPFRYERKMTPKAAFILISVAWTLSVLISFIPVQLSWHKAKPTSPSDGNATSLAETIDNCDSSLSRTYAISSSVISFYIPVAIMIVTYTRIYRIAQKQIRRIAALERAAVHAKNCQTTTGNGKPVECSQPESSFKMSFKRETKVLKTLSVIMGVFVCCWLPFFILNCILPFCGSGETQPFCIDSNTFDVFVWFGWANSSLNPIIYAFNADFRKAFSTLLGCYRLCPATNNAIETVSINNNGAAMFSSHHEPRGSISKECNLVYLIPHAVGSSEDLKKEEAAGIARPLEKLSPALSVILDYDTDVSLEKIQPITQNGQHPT
T1 sequence (Q14833 whole entry): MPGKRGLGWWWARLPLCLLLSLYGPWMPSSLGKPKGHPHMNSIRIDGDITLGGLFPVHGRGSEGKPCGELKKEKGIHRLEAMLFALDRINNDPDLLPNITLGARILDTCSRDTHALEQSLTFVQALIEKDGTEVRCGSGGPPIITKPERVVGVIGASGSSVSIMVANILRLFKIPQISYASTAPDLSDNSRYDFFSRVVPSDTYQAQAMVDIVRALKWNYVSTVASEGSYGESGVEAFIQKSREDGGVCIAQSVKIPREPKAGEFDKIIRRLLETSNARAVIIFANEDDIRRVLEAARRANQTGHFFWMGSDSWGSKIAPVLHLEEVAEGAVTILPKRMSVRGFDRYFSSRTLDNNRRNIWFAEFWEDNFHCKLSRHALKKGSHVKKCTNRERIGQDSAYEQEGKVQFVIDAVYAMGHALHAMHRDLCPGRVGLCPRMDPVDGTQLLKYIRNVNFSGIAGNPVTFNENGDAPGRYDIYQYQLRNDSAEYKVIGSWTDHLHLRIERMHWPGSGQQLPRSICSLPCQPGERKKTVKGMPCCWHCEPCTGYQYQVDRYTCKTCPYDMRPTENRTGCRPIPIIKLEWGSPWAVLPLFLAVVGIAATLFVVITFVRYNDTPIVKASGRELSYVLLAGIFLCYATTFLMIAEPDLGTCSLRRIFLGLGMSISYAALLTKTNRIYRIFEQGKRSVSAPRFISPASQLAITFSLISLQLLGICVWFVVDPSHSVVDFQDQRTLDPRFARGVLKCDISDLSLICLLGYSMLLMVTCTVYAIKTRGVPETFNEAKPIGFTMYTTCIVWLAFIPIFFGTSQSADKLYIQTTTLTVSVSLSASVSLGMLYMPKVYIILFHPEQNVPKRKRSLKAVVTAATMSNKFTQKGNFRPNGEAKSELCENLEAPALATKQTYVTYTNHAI
Chain of Glycogen synthase kinase-3 beta (Homo sapiens) (P49841 whole entry, looked up): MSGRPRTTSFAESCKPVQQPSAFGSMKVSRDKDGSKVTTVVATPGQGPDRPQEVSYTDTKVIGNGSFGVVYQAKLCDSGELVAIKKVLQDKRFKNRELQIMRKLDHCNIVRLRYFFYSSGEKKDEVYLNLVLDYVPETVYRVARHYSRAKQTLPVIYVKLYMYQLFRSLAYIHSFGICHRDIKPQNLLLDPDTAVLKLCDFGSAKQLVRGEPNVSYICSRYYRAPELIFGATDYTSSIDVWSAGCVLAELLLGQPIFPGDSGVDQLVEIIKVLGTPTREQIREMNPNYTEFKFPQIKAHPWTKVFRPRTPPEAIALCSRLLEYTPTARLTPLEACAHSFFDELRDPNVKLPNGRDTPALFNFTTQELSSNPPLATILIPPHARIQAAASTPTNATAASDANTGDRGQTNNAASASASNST
Chain of Metabotropic glutamate receptor 4 (Rattus norvegicus, UniProt P31423) (P31423 whole entry): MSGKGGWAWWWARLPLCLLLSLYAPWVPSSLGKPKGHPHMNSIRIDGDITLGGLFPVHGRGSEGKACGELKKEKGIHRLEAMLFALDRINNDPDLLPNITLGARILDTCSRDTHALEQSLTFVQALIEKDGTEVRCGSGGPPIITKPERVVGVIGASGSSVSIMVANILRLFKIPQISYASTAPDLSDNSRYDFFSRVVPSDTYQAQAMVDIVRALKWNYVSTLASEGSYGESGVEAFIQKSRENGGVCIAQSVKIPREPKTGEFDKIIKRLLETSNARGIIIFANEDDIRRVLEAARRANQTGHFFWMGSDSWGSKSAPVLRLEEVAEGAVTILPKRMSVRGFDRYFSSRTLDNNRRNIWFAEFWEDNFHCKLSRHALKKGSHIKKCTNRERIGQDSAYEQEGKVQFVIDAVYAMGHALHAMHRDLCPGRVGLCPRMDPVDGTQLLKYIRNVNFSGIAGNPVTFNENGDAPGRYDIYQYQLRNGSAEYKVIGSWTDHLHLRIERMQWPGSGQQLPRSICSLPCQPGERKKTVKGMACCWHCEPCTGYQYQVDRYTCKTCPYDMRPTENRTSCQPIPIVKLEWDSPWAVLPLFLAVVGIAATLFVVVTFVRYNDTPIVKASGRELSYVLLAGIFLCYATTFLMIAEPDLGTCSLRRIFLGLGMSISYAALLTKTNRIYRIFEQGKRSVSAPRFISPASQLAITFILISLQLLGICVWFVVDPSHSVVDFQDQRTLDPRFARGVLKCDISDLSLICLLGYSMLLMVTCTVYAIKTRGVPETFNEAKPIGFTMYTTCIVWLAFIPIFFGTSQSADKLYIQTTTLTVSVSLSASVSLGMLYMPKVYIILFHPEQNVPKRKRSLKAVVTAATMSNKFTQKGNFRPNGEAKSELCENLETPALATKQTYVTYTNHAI
Chain of Adenosine receptor A2a (Homo sapiens) (P29274 whole entry): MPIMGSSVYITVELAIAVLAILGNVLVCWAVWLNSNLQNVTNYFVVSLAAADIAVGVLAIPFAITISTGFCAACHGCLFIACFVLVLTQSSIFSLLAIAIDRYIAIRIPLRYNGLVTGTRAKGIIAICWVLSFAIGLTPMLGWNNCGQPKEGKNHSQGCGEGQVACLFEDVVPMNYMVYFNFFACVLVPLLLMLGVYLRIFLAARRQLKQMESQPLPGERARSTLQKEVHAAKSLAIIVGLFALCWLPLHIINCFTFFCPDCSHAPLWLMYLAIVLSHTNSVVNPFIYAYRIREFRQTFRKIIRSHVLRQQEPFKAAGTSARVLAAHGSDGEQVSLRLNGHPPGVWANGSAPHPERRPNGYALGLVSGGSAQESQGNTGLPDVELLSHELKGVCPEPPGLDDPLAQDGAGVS
Chain of Amine oxidase [flavin-containing] A (P21397 whole entry): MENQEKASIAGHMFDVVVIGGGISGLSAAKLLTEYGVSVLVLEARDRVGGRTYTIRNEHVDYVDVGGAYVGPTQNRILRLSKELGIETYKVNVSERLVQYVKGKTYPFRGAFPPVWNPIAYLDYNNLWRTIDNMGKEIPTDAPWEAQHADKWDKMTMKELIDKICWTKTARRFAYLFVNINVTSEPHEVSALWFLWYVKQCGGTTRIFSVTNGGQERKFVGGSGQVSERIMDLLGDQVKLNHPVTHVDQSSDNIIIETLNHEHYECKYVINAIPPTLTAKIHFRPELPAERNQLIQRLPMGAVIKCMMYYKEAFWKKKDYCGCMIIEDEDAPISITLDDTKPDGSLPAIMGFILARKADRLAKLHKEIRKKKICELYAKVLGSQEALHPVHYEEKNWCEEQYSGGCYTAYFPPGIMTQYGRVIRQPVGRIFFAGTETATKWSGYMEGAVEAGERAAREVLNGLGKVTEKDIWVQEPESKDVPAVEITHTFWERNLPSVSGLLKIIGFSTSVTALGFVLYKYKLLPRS
Chain of D(2) dopamine receptor (Homo sapiens) (P14416 whole entry): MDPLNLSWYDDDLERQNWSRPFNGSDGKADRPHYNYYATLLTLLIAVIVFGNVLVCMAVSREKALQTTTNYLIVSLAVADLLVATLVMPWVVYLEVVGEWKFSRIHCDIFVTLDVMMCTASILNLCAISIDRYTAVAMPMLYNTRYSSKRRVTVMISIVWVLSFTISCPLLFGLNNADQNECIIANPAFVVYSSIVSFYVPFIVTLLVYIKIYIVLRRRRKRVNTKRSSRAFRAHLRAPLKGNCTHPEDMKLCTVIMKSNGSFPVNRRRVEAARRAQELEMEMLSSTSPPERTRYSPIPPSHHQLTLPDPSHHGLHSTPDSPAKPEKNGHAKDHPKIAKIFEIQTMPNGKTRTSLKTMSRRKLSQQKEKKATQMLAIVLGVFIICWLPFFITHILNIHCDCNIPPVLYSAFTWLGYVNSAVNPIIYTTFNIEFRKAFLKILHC

Activity [1]: inactive
Activity [2]: inactive
Activity [3]: inactive
fold change (FC) [4]: 10
Activity [6]: inactive
inhibition [7]: inactive
Activity [8]: inactive
Structure (SMILES): O/N=c1\cc(-c2cc3cccn3cn2)oc2ccc(OCCN3CCOCC3)cc12 [listing 1 of 2 here]
Activity (Rattus norvegicus [5]): Active

Activity [9]: Not Active
concentration at 0.5 h [10]: 7400 ng/mL
AUC(0-inf) [11]: 166 ng·h/mL
concentration at 4 h [14]: 99 ng/mL
clearance [15]: 113 mL/min/kg
Kp at 0.5 h [16]: 3.6
Activity [17]: Not Active
AUC(0-inf) [18]: 903 ng·h/mL
Cmax [19]: 444 ng/mL
Kp at 0.5 h [20]: 3.1
concentration at 1 h [21]: 262 ng/g
EC50 [22]: 46 nM
EC50 [23]: 27 nM
Tmax [25]: 30 min
Kp at 1 h [26]: 3.3
AUC(0-inf) [27]: 11300 ng·h/mL
Structure (SMILES): O/N=c1\cc(-c2cc3cccn3cn2)oc2ccc(OCCN3CCOCC3)cc12 [listing 2 of 2 here]
Ratio [12]: 3.6
Ratio [13]: 14.5
Ratio [24]: 14.5
Activity (Rattus norvegicus [28]): Non-Toxic
